H69AR growth 86K: growth inhibitors of human H69AR lung tumor cells; viability, % at 10 µM; 6% of 85,000 active; H69AR lung tumor viability, ATP luminescence, 72 h; stronger effect = lower value;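 active = viability at or below 40%; inactive = viability above 40%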;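 note: multidrug resistant small cell line overexpressing MRP-1 efflux transporter; 100% = mean luminescence of untreated control wells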
Lung fibro prol: blocks proliferation of human lung fibroblasts; LL 47 human lung fibroblast viability, ATP luminescence; stronger effect = lower value; AID 719; 1.1% of 85,000 active; viability, % at 10 µM;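 active = viability at or below 50% in the single dose screen; inactive = viability above 50%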;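 note: compound exposure lasted 72 h before the ATP readout; 100% = median luminescence of untreated cell-only wells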
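Test system: LL 47 human lung fibroblasts / Incubation: 72 h compound exposure at 37 °C after overnight plating / Technique: luminescent ATP detection, CellTiter-Glo / Compound dosing: 0.1% DMSO in all compound wells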
HUVEC inhibit: inhibitors of human endothelial cell proliferation; HUVEC proliferation, CellTiter-Glo luminescence, 72 h; stronger effect = lower value; viability, % at 10 µM (by protocol); 1.1% of 86,000 active; AID 648;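 active = viability at or below 30%; inactive = viability above 30%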;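 note: 100% = median luminescence of DMSO-only cell control wells on each plate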
HCT116 bCat-KO: beta-catenin-lacking colon tumor cell growth suppression; AID 818; HCT116 beta-catenin knockout viability, CellTiter-Glo, 60 h; stronger effect = lower value; 1.5% of 140,000 active; viability, % at 10 µM;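 active = viability at or under a set limit, the compound median less 4 SD, cut at about 6% in these data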;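 note: 0% = Hyamine 1622 control at 20 µM and 100% = untreated cell control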
PTEN del growth: growth suppressors of cells with PTEN tumor suppressor deletion. HCT116 PTEN-null viability, CellTiter-Glo, 60 h; stronger effect = lower value. viability, % at 10 µM. 1.2% of 140,000 active. AID 827;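 active = viability at or below a set limit, 4 SD under the median of all tested compounds, cut at about 3.7% in these data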;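 note: PTEN knockout HCT116 line with beta catenin targeted HCT116 as companion control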
* marks the source's active call; other numbers are inactive results. Shown is part of a subset that was picked to be rich in hits.

For Cc1nc2ccccc2c(=O)n1/N=C/c1c(O)ccc2oc3c(c12)CCCC3 the results were H69AR growth 86K 65, Lung fibro prol 64, HUVEC inhibit 77, HCT116 bCat-KO 4.9* and PTEN del growth 3.0*.
CC(=O)CSc1nnc(-c2ccc(S(=O)(=O)N3CCC(C)CC3)cc2)o1 was read as H69AR growth 86K 93, Lung fibro prol 92 and HUVEC inhibit 90.
For O=C(CSc1nnc2c3ccccc3c3ccccc3c2n1)Nc1ccccc1 the results were HCT116 bCat-KO 38 and PTEN del growth 35.
`N#CC1=C(N)N(c2ccccc2)C2=C(C(=O)CCC2)C1c1ccsc1` (stereo not drawn) gave H69AR growth 86K 27*, Lung fibro prol 94, HUVEC inhibit 94, HCT116 bCat-KO 89 and PTEN del growth 86.
Screening Cc1cccc(-n2ccnc2SCC(=O)N2CCCc3ccccc32)c1C returned HCT116 bCat-KO 79 and PTEN del growth 62.
`COc1cccc(C(=O)NCC2CCN(c3ccc(S(=O)(=O)N4CCOCC4)cc3)CC2)c1` gave H69AR growth 86K 30*, Lung fibro prol 92, HUVEC inhibit 86, HCT116 bCat-KO 81 and PTEN del growth 78.
For Cn1c(=O)c2c(ncn2CC(=O)N/N=C/C=C/c2ccccc2)n(C)c1=O the results were HCT116 bCat-KO 85 and PTEN del growth 83.
`CCOc1cc(C(=O)N2CCN(c3ccc(C(C)=O)cc3)CC2)cc(OCC)c1OCC` gave H69AR growth 86K 38*, Lung fibro prol 100, HUVEC inhibit 93, HCT116 bCat-KO 86 and PTEN del growth 95.
Screening Cc1nn(-c2ccccc2)c2c1/C(=N/O)CC(C)(C)C2 returned H69AR growth 86K 30*, Lung fibro prol 97, HUVEC inhibit 106, HCT116 bCat-KO 87 and PTEN del growth 80.
Screening C=CCOc1ccccc1/C=N/NC(=O)c1ccc(Cl)cc1Cl returned HCT116 bCat-KO 85 and PTEN del growth 92.
`CC(=O)/C=C/n1c(=S)oc2ccccc21` gave HCT116 bCat-KO 5.3* and PTEN del growth 5.
For C/C(Cl)=C/Cn1c(N2CCCC2)nc2c1c(=O)n(C)c(=O)n2C the results were H69AR growth 86K 33*, Lung fibro prol 86, HUVEC inhibit 92, HCT116 bCat-KO 86 and PTEN del growth 91.
Screening Cc1cc2cc(CN(Cc3ccc4c(c3)OCO4)C(=O)c3ccco3)c(=O)[nH]c2cc1C returned H69AR growth 86K 33*, Lung fibro prol 96, HUVEC inhibit 74, HCT116 bCat-KO 42 and PTEN del growth 30.
Screening C=C(C)CN1C(=O)C(O)(CC(=O)c2ccc3c(c2)OCCO3)c2ccccc21 (stereo not drawn) returned H69AR growth 86K 39*, Lung fibro prol 103, HUVEC inhibit 93, HCT116 bCat-KO 25 and PTEN del growth 79.
CCCNC(=O)c1ccccc1NC(=O)c1ccc(CSc2ccccc2)cc1 was read as HCT116 bCat-KO 96 and PTEN del growth 83.
`COc1ccc(N(C(=O)c2cnccn2)C(C(=O)NC2CCCCC2)c2ccc(Cl)cc2)cc1` (stereo not drawn) gave H69AR growth 86K 83, Lung fibro prol 79 and HUVEC inhibit 76.
Screening Cc1ccc(NC(=O)Cn2cnc3sc(C(=O)NCCN(C)C)c(C)c3c2=O)cc1Cl returned H69AR growth 86K 72, Lung fibro prol 58, HUVEC inhibit 8.3*, HCT116 bCat-KO 37 and PTEN del growth 57.
Screening COc1ccc(OCC(O)Cn2c(Br)nc3c2c(=O)[nH]c(=O)n3C)cc1 (stereo not drawn) returned H69AR growth 86K 35*, Lung fibro prol 98, HUVEC inhibit 94, HCT116 bCat-KO 28 and PTEN del growth 19.
Screening Cc1occc1-c1nnc(SCC(=O)N2CCc3ccccc32)o1 returned H69AR growth 86K 1.3*, Lung fibro prol 97, HUVEC inhibit 91, HCT116 bCat-KO 81 and PTEN del growth 90.
`COc1cc(NC(=O)c2c(F)c(F)c(F)c(F)c2F)c(OC)cc1Cl` gave H69AR growth 86K 14*, Lung fibro prol 91, HUVEC inhibit 45, HCT116 bCat-KO 66 and PTEN del growth 64.
For O=C(COC(=O)c1ccc(S(=O)(=O)Nc2ccccc2)cc1)NCc1ccco1 the results were HCT116 bCat-KO 100 and PTEN del growth 98.
O=C(NC(=S)NCCOCc1ccc(Cl)cc1)c1cccnc1 was read as HCT116 bCat-KO 79 and PTEN del growth 90.
Cc1cc(NCCCN)nc(-c2ccccc2O)n1 was read as H69AR growth 86K 21*, Lung fibro prol 100, HUVEC inhibit 98, HCT116 bCat-KO 61 and PTEN del growth 64.
`CCOC(=O)C1CCCN(C(=S)Nc2cccc(Cl)c2)C1` (stereo not drawn) gave HCT116 bCat-KO 81 and PTEN del growth 95.
`CNC(=O)C1CC(=O)N(CCCc2ccccc2)C(=Nc2ccccc2)S1` (stereo not drawn) gave H69AR growth 86K 84, Lung fibro prol 87, HUVEC inhibit 78, HCT116 bCat-KO 95 and PTEN del growth 87.
For CCN(CC)S(=O)(=O)c1cccc(C(=O)Nc2nc3cc4c(cc3s2)OCCO4)c1 the results were H69AR growth 86K 22*, Lung fibro prol 95, HUVEC inhibit 104, HCT116 bCat-KO 39 and PTEN del growth 54.
CCN1CCN(c2ccc(NC(=O)c3cccc(OCc4ccccc4)c3)cc2)CC1 was read as H69AR growth 86K 44, Lung fibro prol 78, HUVEC inhibit 46, HCT116 bCat-KO 8 and PTEN del growth 3.5*.
Screening CCc1cccc2c(C(=O)Cn3nnc(-c4ccc(OC)c(OC)c4)n3)c[nH]c12 returned H69AR growth 86K 39*, Lung fibro prol 93, HUVEC inhibit 80, HCT116 bCat-KO 95 and PTEN del growth 86.
Screening COc1ccc(C(=O)Nc2nc3cc(OC)c(OC)cc3c(=O)[nH]2)cc1 returned H69AR growth 86K 13*, Lung fibro prol 78, HUVEC inhibit 57, HCT116 bCat-KO 17 and PTEN del growth 13.
`N=C1C(=O)OCC1c1ccccc1NC(=O)CN1CCOCC1` (stereo not drawn) gave HCT116 bCat-KO 96 and PTEN del growth 107.
Screening CSc1ncccc1C(=O)OCc1ccccc1 returned H69AR growth 86K 105, Lung fibro prol 99, HUVEC inhibit 102, HCT116 bCat-KO 96 and PTEN del growth 100.
For COCCN1CCn2c(nc3cc(NC(=O)NC4CCCCC4)ccc32)C1 the results were H69AR growth 86K 91, Lung fibro prol 90, HUVEC inhibit 90, HCT116 bCat-KO 103 and PTEN del growth 98.
Screening Cc1cc(N(C(=O)c2ccco2)C(C(=O)NC2CCCCC2)c2ccccc2)ccc1-n1cnnn1 (stereo not drawn) returned H69AR growth 86K 39*, Lung fibro prol 88, HUVEC inhibit 99, HCT116 bCat-KO 73 and PTEN del growth 84.
CCn1c(=N)n(CC(=O)c2ccc(OC)cc2)c2ccccc21 was read as HCT116 bCat-KO 47 and PTEN del growth 42.
Screening Cc1cc(C)n(CC(=O)NCc2cc(-c3nn(C)c(=O)c4ccccc34)ccc2C)n1 returned H69AR growth 86K 30*, Lung fibro prol 96, HUVEC inhibit 94, HCT116 bCat-KO 89 and PTEN del growth 97.
COc1ccc(CNC(=O)CSCc2ccccc2Cl)cc1 was read as HCT116 bCat-KO 98 and PTEN del growth 95.
